Our source for the IC50 values is ChEMBL document CHEMBL1127489, “Synthesis of novel N-phosphonoalkyl dipeptide inhibitors of human collagenase” (J Med Chem, 1994).

The assay addresses T1, Interstitial collagenase (Homo sapiens, UniProt P03956).
T1 sequence (P03956 whole entry): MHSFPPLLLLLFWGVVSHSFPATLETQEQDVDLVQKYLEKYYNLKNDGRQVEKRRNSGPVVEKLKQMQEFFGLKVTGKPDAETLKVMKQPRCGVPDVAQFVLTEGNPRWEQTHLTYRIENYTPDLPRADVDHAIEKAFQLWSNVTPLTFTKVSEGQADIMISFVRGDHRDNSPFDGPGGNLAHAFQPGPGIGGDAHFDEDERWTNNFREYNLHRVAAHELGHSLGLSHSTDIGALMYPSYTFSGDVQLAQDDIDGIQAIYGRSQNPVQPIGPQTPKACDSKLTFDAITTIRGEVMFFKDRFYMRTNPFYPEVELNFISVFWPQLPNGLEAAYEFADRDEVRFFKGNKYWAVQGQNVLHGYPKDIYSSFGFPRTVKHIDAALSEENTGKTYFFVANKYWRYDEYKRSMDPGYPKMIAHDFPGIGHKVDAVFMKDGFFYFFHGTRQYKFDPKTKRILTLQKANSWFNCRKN
Nature of the assay: Inhibition of degradation of radiolabeled rat skin type I collagen by semipurified human lung fibroblast collagenase. A digest of the protocol: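 Collagenase from WI-38 human lung fibroblast culture supernatants, trypsin-activated and semipurified. Substrate was 3H- or 14C-acetylated rat skin type I collagen, 100 μg/tube, added at 4 °C. Enzyme amount set to degrade 70% of collagen. Compounds were dissolved in MeOH by sonication and serially diluted. Incubation ran 1000 min at 37 °C, then centrifugation at 4 °C. Supernatant soluble peptides were scintillation counted.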
What is called IC50 is the concentration that inhibits the measured activity by half. Low values mean greater potency, high ones weaker potency. `CC[C@H](N[C@@H](CC(C)C)C(=O)N[C@@H](CCCCN)C(=O)NC)P(=O)(O)O` displayed an IC50 of 4320 nM.

`CC[C@H](N[C@@H](CC(C)C)C(=O)N[C@@H](CCCNC(=N)N)C(=O)NC)P(=O)(O)O` returned an IC50 of 290 nM.

Compound `CNC(=O)[C@H](Cc1ccc(OC)cc1)NC(=O)[C@H](CC(C)C)N[C@H](C)P(=O)(O)O` came in with an IC50 of 260 nM.

The compound `CNC(=O)[C@H](Cc1ccc(OC)cc1)NC(=O)C(CC(C)C)NC(CC(C)C)P(=O)(O)O` (stereo not given in full) displayed an IC50 of 2900 nM.

`CC[C@H](N[C@@H](CC(C)C)C(=O)N[C@@H](Cn1cccn1)C(=O)NC)P(=O)(O)O`: half-maximal inhibition (IC50) required 760 nM.

For the compound `CC[C@H](N[C@H](CC(C)C)C(=O)N[C@@H](Cc1ccccc1)C(=O)NC)P(=O)(O)O`, the IC50 was more than 10000 nM.

In turn, `CC[C@H](N[C@H](CC(C)C)C(=O)N[C@@H](Cc1ccc(OC)cc1)C(=O)NC)P(=O)(O)O` displayed an IC50 of 15600 nM.

The compound `CCC(NC(CC(C)C)C(=O)N[C@@H](Cc1ccc(OC)cc1)C(=O)NC)[PH](=O)O` (stereo not given in full) had an IC50 of more than 100000 nM.

The compound `CNC(=O)[C@H](Cc1ccc(OC)cc1)NC(=O)[C@H](CC(C)C)N[C@@H](CCNC(=O)OCc1ccccc1)C(=O)O` returned an IC50 of 350 nM.

`CC[C@@H](N[C@@H](CC(C)C)C(=O)N[C@@H](Cc1ccccc1)C(=O)NC)P(=O)(O)O`: half-maximal inhibition (IC50) required 240 nM.

`CC[C@@H](N[C@H](CC(C)C)C(=O)N[C@@H](Cc1ccccc1)C(=O)NC)P(=O)(O)O`: the IC50 is more than 10000 nM.

The compound `CCCC(NC(CC(C)C)C(=O)N[C@@H](Cc1ccc(OC)cc1)C(=O)NC)P(=O)(O)O` (stereo not given in full) showed an IC50 of 15700 nM.

In the case of `CNC(=O)[C@H](Cc1ccc(OC)cc1)NC(=O)[C@H](CC(C)C)N[C@@H](C)P(=O)(O)O`, the IC50 came to 520 nM.

Take `CNC(=O)[C@H](Cc1ccccc1)NC(=O)[C@H](CC(C)C)N[C@H](CCc1ccccc1)P(=O)(O)O`: the IC50 came to 1820 nM.

`CCCCC(NC(CC(C)C)C(=O)N[C@@H](Cc1ccc(OC)cc1)C(=O)NC)P(=O)(O)O` (stereo not given in full): the IC50 came to 41200 nM.

`CNC(=O)CP(=O)(O)C[C@@H](CC(C)C)C(=O)N[C@@H](Cc1ccc(OC)cc1)C(=O)NC` gave a concentration for half-maximal inhibition (IC50) of 37000 nM.

`CC[C@@H](N[C@@H](CC(C)C)C(=O)N[C@@H](Cc1ccc(OC)cc1)C(=O)NC)P(=O)(O)O`: it took 300 nM to reach half-maximal inhibition (IC50).

Take `CC[C@H](N[C@@H](CC(C)C)C(=O)N[C@@H](Cc1nc2ccccc2[nH]1)C(=O)NC)P(=O)(O)O`: the IC50 was determined as 150 nM.

For the compound `CNC(=O)[C@H](Cc1ccc(OC)cc1)NC(=O)C(CC(C)C)NC(C)P(C)(=O)O` (stereo not given in full), the IC50 was more than 100000 nM.

The compound `CNC(=O)[C@H](Cc1ccccc1)NC(=O)[C@H](CC(C)C)N[C@@H](CCc1ccccc1)P(=O)(O)O` yielded an IC50 of 400 nM.

With `CC[C@H](N[C@@H](CC(C)C)C(=O)N[C@@H](Cc1ccc(OC)cc1)C(=O)NC)P(=O)(O)O`, inhibition was half-maximal at 470 nM (IC50).

With `CC[C@@H](N[C@@H](CC(C)C)C(=O)N[C@@H](CCCCN)C(=O)NC)P(=O)(O)O`, the IC50 was determined as 740 nM.

`CC[C@H](N[C@@H](CC(C)C)C(=O)N[C@@H](CC(=O)NCCN1CCCC1)C(=O)NC)P(=O)(O)O` displayed an IC50 of 1360 nM.

In turn, `CNC(=O)[C@H](Cc1ccc(OC)cc1)NC(=O)C(CC(C)C)NC(C(C)C)P(=O)(O)O` (stereo not given in full) came in with an IC50 of 2900 nM.

For the compound `CNC(=O)[C@H](Cc1ccc(OC)cc1)NC(=O)[C@H](CC(C)C)N[C@H](C)C(=O)O`, the IC50 was more than 10000 nM.

As for `CC[C@H](N[C@@H](CC(C)C)C(=O)N[C@@H](CCCN(C)C)C(=O)NC)P(=O)(O)O`, the IC50 is 490 nM.

In turn, `CC[C@H](N[C@@H](CC(C)C)C(=O)N[C@@H](Cc1c[nH]c2ccccc12)C(=O)NC)P(=O)(O)O` showed an IC50 of 50 nM.

`CC[C@H](N[C@@H](CC(C)C)C(=O)N[C@@H](Cc1ccccc1)C(=O)NC)P(=O)(O)O` came in with an IC50 of 230 nM.

Compound `CNC(=O)[C@H](Cc1ccccc1)NC(=O)[C@H](CC(C)C)N[C@@H](CC(C)C)P(=O)(O)O` yielded an IC50 of 1560 nM.

`CC[C@@H](N[C@H](CC(C)C)C(=O)N[C@@H](Cc1ccc(OC)cc1)C(=O)NC)P(=O)(O)O` returned an IC50 of 39300 nM.
